Measured values from ChEMBL document CHEMBL4725476, “Fluorescent Probes for Ecto-5'-nucleotidase (CD73)” (ACS Med Chem Lett, 2020).
pKi: −log10 of the molar value. Calls of active or inactive are those of the source. No cut-off for these calls is given here.

Assays:
[1] = Selectivity index, ratio of Ki for rat C-terminal His-tagged CD73 expressed in Sf9 cells to Ki for recombinant human C-terminal His-tagged CD73 (27 to 549 residues) expressed in Sf9 cells
Summary of the method: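 Ki values were measured in a radiometric assay with [3H]AMP substrate against rat and human recombinant soluble CD73 expressed in Sf9 insect cells. Residual [3H]AMP was precipitated with lanthanum chloride and removed by filtration, and [3H]adenosine was quantified by liquid scintillation counting. Ki came from full-curve IC50 via Cheng–Prusoff, 3 separate experiments. The ratio is rat Ki over human Ki.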

[2] = molecular target: T1, Ectonucleoside triphosphate diphosphohydrolase 2 (Homo sapiens) (UniProt Q9Y5L3); assay: Inhibition of human NTPDase 2 expressed in […] cells using ATP as substrate at 50 uM incubated for 5 mins followed by substrate addition and measured after 30 mins by capillary electrophoresis method; type: cell-based
T1 sequence (whole entry): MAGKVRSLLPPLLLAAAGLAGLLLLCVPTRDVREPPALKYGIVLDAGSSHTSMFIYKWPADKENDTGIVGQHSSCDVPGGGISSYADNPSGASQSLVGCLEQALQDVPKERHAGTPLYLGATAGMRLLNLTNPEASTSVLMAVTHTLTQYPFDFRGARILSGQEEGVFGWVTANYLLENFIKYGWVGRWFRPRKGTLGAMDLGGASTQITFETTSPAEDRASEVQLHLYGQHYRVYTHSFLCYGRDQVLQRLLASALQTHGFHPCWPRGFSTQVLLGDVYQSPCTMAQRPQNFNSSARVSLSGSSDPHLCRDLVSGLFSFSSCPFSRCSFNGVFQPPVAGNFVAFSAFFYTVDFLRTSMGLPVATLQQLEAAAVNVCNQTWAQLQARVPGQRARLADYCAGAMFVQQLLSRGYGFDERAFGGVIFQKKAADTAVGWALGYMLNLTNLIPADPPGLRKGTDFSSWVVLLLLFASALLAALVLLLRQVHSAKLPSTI

[3] = Metabolic stability in human liver microsomes assessed as half life measured for 60 mins; type: ADME, Microsome
Summary of the method: (§1)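 Stability of the probe tested by incubation with human liver microsomes. Intrinsic clearance expressed per mg microsomal protein; half-life derived from the clearance.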

5'-nucleotidase [4] = molecular target: T2, 5'-nucleotidase (Homo sapiens, UniProt P21589); assay: Inhibition of CD73 in human MDA-MB-231 cells incubated for 30 mins by anti-CD73 antibody and alexa flour 633 staining based confocal microscopy analysis; type: cell-based
Summary of the method: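 MDA-MB-231 cells grown on cover slips were stained with rabbit anti-human CD73 antibody (h5NT-1L), then incubated with Alexa Fluor 633 goat anti-rabbit IgG secondary together with the fluorescein-labelled CD73 inhibitor. Nuclei were counterstained with DAPI. Cell-surface CD73 and probe binding were imaged by confocal microscopy.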

MDA-MB-231 = assay: Cytotoxicity against human MDA-MB-231 cells assessed as reduction in cell growth at 10000 nM incubated for 24 hrs by FACS analysis; type: cell-based; settings: mda-mb-231, 24 h, 10 µM
5'-nucleotidase [5] = molecular target: T2, 5'-nucleotidase; assay: Inhibition of CD73 in human MDA-MB-231 cells using [2,8-3H]-AMP as substrate incubated for 25 mins by scintillation counting method; type: cell-based
Summary of the method: (§2)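 Radiometric CD73 assay using [3H]AMP substrate. Enzyme sources: human and rat recombinant soluble CD73 from Sf9 insect cells, or membrane preparations of MDA-MB-231 cells with native CD73. After incubation, unreacted [3H]AMP precipitated with lanthanum chloride and removed by filtration. [3H]adenosine in filtrate quantified by liquid scintillation counting. Full concentration-inhibition curves; Ki from IC50 via Cheng–Prusoff. Means ± SEM of 3 separate experiments.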

Retina = assay: Effect on C57BL/6 mouse retina with CD73-/- deficient incubated for 1 hr by microscopic analysis; type: ADME, tissue-based
Summary of the method: (§3)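 Eyeballs enucleated from wild-type and CD73 knockout mice (targeted gene disruption). Free-floating vibratome-cut eye sections costained with rabbit anti-rat CD73 and chicken anti-vimentin antibodies. Then incubated with fluorochrome-conjugated second-stage antibodies together with fluorescein-labeled inhibitor. Nuclei counterstained with DAPI; read by immunofluorescence microscopy.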

5'-nucleotidase [6] = molecular target: T2, 5'-nucleotidase; assay: Inhibition of recombinant human C-terminal His-tagged CD73 (27 to 549 residues) expressed in Sf9 cells using [2,8-3H]-AMP as substrate incubated for 25 mins by scintillation counting method; summary of the method: as §2
[7] = molecular target: T3, 5'-nucleotidase (Mus musculus) (UniProt Q61503); assay: Inhibition of CD73 in C57BL/6 mouse retina incubated for 1 hr by microscopic analysis; type: tissue-based; summary of the method: as §3
T3 sequence (whole entry): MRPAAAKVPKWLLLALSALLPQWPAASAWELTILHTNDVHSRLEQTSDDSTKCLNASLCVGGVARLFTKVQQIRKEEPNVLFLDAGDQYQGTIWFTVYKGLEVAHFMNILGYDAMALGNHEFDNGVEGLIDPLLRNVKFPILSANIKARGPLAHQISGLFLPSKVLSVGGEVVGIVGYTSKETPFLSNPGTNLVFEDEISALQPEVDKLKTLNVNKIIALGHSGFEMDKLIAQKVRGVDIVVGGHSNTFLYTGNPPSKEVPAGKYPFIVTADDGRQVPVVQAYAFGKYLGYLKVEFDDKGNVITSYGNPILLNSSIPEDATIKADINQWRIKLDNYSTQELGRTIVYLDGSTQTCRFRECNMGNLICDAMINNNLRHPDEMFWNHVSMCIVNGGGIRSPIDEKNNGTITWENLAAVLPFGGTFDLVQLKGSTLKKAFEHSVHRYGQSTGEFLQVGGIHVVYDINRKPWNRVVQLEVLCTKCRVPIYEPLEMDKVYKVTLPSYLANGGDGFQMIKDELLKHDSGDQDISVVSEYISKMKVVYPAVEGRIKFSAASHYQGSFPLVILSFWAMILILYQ

[8] = molecular target: P2Y purinoceptor 12 (Homo sapiens) (UniProt Q9H244); assay: Effect on human P2Y12 expressed in […] cells assessed as beta arrestin recruitment at 10 uM by beta-arrestin assay; type: functional, cell-based; settings: CHO-K1
[9] = molecular target: T4, Ectonucleoside triphosphate diphosphohydrolase 1 (Homo sapiens) (UniProt P49961); assay: Inhibition of human NTPDase 1 expressed in […] cells using ATP as substrate at 50 uM incubated for 5 mins followed by substrate addition and measured after 30 mins by capillary electrophoresis method; type: cell-based
T4 sequence (whole entry): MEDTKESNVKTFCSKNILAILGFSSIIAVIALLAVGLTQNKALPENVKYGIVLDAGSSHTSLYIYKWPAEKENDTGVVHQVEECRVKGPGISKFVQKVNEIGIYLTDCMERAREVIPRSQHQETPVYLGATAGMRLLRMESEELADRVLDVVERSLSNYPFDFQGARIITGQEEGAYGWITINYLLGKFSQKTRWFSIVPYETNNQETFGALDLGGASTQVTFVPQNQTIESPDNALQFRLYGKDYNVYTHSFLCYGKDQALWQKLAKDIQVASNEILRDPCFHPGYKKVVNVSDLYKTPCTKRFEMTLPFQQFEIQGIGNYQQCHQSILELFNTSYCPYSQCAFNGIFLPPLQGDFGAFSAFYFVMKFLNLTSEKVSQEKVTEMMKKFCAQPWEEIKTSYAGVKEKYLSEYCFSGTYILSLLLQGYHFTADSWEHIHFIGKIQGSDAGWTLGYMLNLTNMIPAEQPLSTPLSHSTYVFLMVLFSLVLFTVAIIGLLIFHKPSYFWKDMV

[10] = Metabolic stability in human liver microsomes assessed as intrinsic clearance measured for 60 mins; type: ADME, Microsome; settings: read-out: CLH; summary of the method: as §1
A549 = assay: Cytotoxicity against human A549 cells assessed as reduction in cell growth at 1000 nM incubated for 48 hrs by CCK8 assay; type: cell-based; settings: a549, 48 h, 1 µM
[11] = molecular target: T5, Ectonucleoside triphosphate diphosphohydrolase 3 (Homo sapiens) (UniProt O75355); assay: Inhibition of human NTPDase 3 expressed in […] cells using ATP as substrate at 50 uM incubated for 5 mins followed by substrate addition and measured after 30 mins by capillary electrophoresis method; type: cell-based
T5 sequence (whole entry): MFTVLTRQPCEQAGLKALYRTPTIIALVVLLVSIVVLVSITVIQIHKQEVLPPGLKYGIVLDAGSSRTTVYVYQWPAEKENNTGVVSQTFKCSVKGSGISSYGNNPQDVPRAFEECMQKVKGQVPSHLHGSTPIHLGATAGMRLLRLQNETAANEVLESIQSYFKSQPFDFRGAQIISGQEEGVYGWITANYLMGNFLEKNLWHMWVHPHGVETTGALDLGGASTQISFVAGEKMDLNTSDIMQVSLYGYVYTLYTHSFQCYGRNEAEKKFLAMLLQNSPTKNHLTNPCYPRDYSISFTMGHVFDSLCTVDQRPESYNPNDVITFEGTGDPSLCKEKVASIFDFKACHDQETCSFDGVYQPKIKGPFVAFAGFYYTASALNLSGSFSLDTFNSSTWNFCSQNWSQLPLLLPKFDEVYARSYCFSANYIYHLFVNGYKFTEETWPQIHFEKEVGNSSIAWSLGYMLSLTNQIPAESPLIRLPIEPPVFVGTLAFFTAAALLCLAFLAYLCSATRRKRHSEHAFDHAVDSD

5'-nucleotidase [12] = molecular target: T6, 5'-nucleotidase (Rattus norvegicus, UniProt P21588); assay: Inhibition of recombinant rat CD73 expressed in Sf9 cells using [2,8-3H]-AMP as substrate incubated for 25 mins by scintillation counting method; summary of the method: as §2
T6 sequence (P21588 whole entry): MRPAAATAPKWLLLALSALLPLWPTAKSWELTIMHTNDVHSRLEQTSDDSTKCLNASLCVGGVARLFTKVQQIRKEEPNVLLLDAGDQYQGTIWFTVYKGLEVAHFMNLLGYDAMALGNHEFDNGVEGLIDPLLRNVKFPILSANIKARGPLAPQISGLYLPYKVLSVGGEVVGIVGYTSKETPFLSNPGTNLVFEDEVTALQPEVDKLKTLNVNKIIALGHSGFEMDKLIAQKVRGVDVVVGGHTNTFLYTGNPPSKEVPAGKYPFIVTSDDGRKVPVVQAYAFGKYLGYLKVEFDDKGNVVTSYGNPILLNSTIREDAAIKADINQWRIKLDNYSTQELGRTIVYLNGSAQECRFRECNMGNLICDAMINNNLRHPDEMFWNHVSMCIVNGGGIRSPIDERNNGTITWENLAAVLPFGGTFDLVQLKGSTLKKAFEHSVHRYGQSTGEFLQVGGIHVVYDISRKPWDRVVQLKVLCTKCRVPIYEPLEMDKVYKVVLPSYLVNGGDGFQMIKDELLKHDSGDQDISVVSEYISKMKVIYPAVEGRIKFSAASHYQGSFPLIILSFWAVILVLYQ

[13] = molecular target: T7, Ectonucleoside triphosphate diphosphohydrolase 8 (Homo sapiens) (UniProt Q5MY95); assay: Inhibition of human NTPDase 8 expressed in […] cells using ATP as substrate at 50 uM incubated for 5 mins followed by substrate addition and measured after 30 mins by capillary electrophoresis method; type: cell-based
T7 sequence (whole entry): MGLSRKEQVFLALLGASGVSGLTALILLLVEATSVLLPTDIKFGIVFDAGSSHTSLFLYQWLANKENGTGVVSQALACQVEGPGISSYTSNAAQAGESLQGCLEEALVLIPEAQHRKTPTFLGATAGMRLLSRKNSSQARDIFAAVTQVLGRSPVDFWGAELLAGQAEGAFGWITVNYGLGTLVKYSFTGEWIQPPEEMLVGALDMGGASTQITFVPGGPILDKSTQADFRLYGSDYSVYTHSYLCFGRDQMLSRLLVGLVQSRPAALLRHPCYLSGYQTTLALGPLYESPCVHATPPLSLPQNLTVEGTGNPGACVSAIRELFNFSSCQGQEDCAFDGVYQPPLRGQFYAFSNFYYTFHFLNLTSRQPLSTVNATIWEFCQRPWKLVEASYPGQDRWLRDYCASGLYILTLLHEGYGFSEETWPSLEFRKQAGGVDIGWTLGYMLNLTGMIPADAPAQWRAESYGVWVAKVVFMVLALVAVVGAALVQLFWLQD

T2 sequence (P21589 whole entry): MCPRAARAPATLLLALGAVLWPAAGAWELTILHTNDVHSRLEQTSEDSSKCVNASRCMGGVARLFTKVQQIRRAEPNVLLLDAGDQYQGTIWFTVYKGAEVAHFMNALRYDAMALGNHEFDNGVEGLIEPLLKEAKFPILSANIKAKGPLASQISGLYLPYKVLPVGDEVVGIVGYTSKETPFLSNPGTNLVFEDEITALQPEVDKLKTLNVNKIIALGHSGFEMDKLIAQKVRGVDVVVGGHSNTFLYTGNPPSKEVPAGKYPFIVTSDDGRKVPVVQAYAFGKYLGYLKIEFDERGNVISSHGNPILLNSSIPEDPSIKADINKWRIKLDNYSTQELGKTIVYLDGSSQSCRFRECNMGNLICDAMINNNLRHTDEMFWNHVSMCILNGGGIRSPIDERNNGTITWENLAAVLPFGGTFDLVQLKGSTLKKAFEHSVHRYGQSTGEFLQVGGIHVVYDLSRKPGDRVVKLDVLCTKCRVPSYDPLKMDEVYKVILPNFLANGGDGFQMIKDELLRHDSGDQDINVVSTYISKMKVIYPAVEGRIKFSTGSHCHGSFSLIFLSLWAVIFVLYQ
P2Y purinoceptor 12 (Homo sapiens), sequence (Q9H244 whole entry): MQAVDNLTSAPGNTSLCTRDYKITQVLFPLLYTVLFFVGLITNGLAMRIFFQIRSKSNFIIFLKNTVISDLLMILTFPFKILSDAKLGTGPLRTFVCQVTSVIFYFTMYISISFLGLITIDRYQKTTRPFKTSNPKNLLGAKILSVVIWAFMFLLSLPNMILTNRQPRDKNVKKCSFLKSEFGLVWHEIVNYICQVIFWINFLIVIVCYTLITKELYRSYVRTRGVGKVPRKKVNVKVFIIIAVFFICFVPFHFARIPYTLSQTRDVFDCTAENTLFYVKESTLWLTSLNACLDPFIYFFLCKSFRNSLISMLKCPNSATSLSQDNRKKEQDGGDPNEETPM

Row | inhibition [2] | half-life [3] [h] | inhibition (5'-nucleotidase [4]) | pKi (5'-nucleotidase [5]) | pKi (5'-nucleotidase [6]) | inhibition [7] | Activity [8] | inhibition [9] | microsomal CLint [10] [µL/min/mg] | inhibition [11] | pKi (5'-nucleotidase [12]) | inhibition [13] | SMILES | Ratio Ki [1] | Activity (MDA-MB-231) | Activity (Retina) | Activity (A549)
1 | inactive | 1.93 | Active | 8.34 | 8.53 | Active | inactive | inactive | 12 | inactive | 7.59 | inactive | O=C(NCCCCCCNC(=O)c1ccc2c(c1)C1(OC2=O)c2ccc(O)cc2Oc2cc(O)ccc21)c1ccc(CNc2ncnc3c2ncn3[C@@H]2O[C@H](COP(=O)(O)CP(=O)(O)O)[C@@H](O)[C@H]2O)cc1 | 8 | Non-Toxic | Non-Toxic | Non-Toxic
2 |  |  | Active |  | 7.90 | Active |  |  |  |  |  |  | O=C(NCCOCCOCCNC(=O)c1ccc2c(c1)C1(OC2=O)c2ccc(O)cc2Oc2cc(O)ccc21)c1ccc(CNc2ncnc3c2ncn3[C@@H]2O[C@H](COP(=O)(O)CP(=O)(O)O)[C@@H](O)[C@H]2O)cc1 |  | Non-Toxic | Non-Toxic | Non-Toxic
